Test results: PMC10704080 (Journal of Advanced Research, 2023)

How the values were obtained:
[1] = Cytotoxicity in HEK293 cells; format: cell-based; conditions: human
Method in brief: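 HEK293 cells (ATCC CRL-1573) counted by haemocytometer and seeded at 5000 cells/well into compound-containing plates in DMEM plus 10% FBS. Incubated 20 h at 37 °C, 5% CO2. Resazurin added (25 μg/mL final) for a further 3 h, then fluorescence read at ex 530/em 590 nm. Percent inhibition calculated against media-only and untreated-cell controls. CC50 fitted from dose-response curves with variable bottom, top and slope.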

[2] = system: human red blood cells (RBC); assay: Haemolytic activity in human red blood cells; format: cell-based; conditions: 1 h, 37 °C
Method in brief: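 Human whole blood washed three times with 3 volumes of 0.9% NaCl, counted by haemocytometer, and resuspended in saline. Cells added to compound-containing plates, shaken 10 min, then incubated 1 h at 37 °C. Plates centrifuged at 1000 × g for 10 min to pellet cells and debris. Haemolysis read as supernatant absorbance at 405 nm.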

Row | SMILES | CC50 at 20 h [1] | RBC (HC10), concentration at 10% haemolytic activity [2]
1 | O=C(CCCCCCCCCC[P+](c1ccccc1)(c1ccccc1)c1ccccc1)Nc1ccc(O)c(O)c1 [Compound 11e, (11-((3,4-dihydroxyphenyl)amino)-11-oxoundecyl)triphenylphosphonium bromide] | 22.4 µg/mL | –
2 | CC[C@H](C)[C@H](NC(=O)CN)C(=O)NCC(=O)N[C@@H](C)C(=O)N[C@H](C(=O)N[C@@H](CC(C)C)C(=O)N[C@@H](CCCCN)C(=O)N[C@H](C(=O)N[C@@H](CC(C)C)C(=O)N[C@H](C(=O)N[C@H](C(=O)NCC(=O)N[C@@H](CC(C)C)C(=O)N1CCC[C@H]1C(=O)N[C@@H](C)C(=O)N[C@@H](CC(C)C)C(=O)N[C@H](C(=O)N[C@@H](CO)C(=O)N[C@@H](Cc1c[nH]c2ccccc12)C(=O)N[C@H](C(=O)N[C@@H](CCCCN)C(=O)N[C@@H](CCCNC(=N)N)C(=O)N[C@@H](CCCCN)C(=O)N[C@@H](CCCNC(=N)N)C(=O)N[C@@H](CCC(N)=O)C(=O)N[C@@H](CCC(N)=O)C(N)=O)[C@@H](C)CC)[C@@H](C)CC)[C@@H](C)O)[C@@H](C)O)C(C)C)C(C)C [Mellitin, melittin] | – | 2.7 µg/mL
